Results published in ChEMBL document CHEMBL1125641, “Syntheses and in vitro evaluation of water-soluble "cationic metalloporphyrin-ellipticine" molecules having a high affinity for DNA” (J Med Chem, 1991).

Columns and labels:
L1210 [1] = assay: Concentration required to reduce 50% growth of L1210 cells in 48 hr; type: functional, cell-based, Mus musculus
Procedure, shortened: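 Murine leukemia L1210 cells grown in vitro with the derivatives, which were dissolved in water. Growth was scored after 48 h against untreated controls. IC50 is the concentration that cuts cell multiplication by 50%. Values are the mean of two or three determinations, or four independent experiments where a standard deviation is given.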

Nucleic Acid [2] = assay: DNA affinity constant to poly[d(A-T)]; type: nucleic-acid assay; details: Bos taurus
Procedure, shortened: (§1)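 Ethidium bromide displacement at 25 °C in 0.01 M cacodylate pH 7.0 with 10 mM NaCl, using 1.26 μM EB and 1 μM polynucleotide (poly[d(A-T)] or poly[d(G-C)]). Bound-EB fluorescence was read across varying drug concentrations. The concentration displacing 50% of EB came from nonlinear-regression fitting, and Kapp was derived from it by the Baguley method.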

Nucleic Acid [3] = assay: DNA affinity constant to poly[d(G-C)]; type: nucleic-acid assay; details: Bos taurus; procedure, shortened: as §1
L1210 [4] = assay: Concentration required to reduce 50% growth of L1210 cells in 48h; b=No inhibition at 7.5 uM; type: functional, cell-based, Mus musculus
Procedure, shortened: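 Murine leukaemia L1210 cells grown in vitro, with the metalloporphyrin derivatives dissolved in water. Growth was measured after 48 h against untreated controls. IC50 is the concentration that cuts the rate of cell multiplication by 50%. Values are the mean of two or three determinations, or of four independent experiments where a deviation is given.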

[5] = tested as the Zn salt or complex

COc1ccc2[nH]c3c(C)c4cc[n+](CCCCC(=O)O)cc4c(C)c3c2c1 was tested, and the IC50 (L1210 [1]; Mus musculus, L1210, 48 h) was greater than 23 µM, the K app (Nucleic Acid [2]) was 2.5e+06 M⁻¹ and the K app (Nucleic Acid [3]) was 4.9e+06 M⁻¹.

For CC(=O)[O-].CC(=O)[O-].CC(=O)[O-].CC(=O)[O-].COc1ccc2[nH]c3c(C)c4cc[n+](CCCCC(=O)Nc5ccc(-c6c7nc(c(-c8cc[n+](C)cc8)c8ccc([nH]8)c(-c8cc[n+](C)cc8)c8nc(c(-c9cc[n+](C)cc9)c9ccc6[nH]9)C=C8)C=C7)cc5)cc4c(C)c3c2c1.[Zn], the IC50 (L1210 [4]) was “No growth inhibition”, the K app (Nucleic Acid [2]; [5]) was 2e+09 M⁻¹ and the K app (Nucleic Acid [3]; [5]) was 1.9e+08 M⁻¹.

With BLEOMYCIN the IC50 (L1210 [1]; l1210) was 1.7 µM.
